Assay [1] addresses T1, Tyrosine-protein phosphatase non-receptor type 2 (Homo sapiens) (UniProt P17706).
T1 sequence (whole entry): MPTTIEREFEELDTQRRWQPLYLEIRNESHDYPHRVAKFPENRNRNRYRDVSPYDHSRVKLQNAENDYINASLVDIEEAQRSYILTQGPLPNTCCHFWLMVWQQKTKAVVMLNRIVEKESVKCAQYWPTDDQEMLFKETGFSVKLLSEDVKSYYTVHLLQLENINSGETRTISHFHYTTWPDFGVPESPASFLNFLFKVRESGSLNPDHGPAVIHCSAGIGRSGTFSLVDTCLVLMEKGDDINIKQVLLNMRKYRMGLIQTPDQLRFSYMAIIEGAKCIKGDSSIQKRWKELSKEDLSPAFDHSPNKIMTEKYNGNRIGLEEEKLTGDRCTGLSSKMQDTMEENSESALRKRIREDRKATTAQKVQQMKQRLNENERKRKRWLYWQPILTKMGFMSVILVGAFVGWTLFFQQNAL
Nature of the assay: Inhibition of human N-terminal His6-tagged TCPTP catalytic domain (1 to 336 residues) expressed in Escherichia coli strain Rosetta2 (DE3) up to 500 uM using pNPP as substrate preincubated for 10 mins followed by substrate addition and measured after 10 mins by […].

The nature of assay [2]: Inhibition of mouse LMPTP-B (1 to 158 residues) expressed in Escherichia coli strain BL21(DE3) using DiFMUP as substrate preincubated for 10 mins followed by substrate addition and measured after 10 mins by fluorescence assay. In outline:
(§1)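 Selectivity panel on enzymes expressed in E. coli BL21(DE3), purified by nickel affinity then size exclusion. DiFMUP fluorescence assay run as for PTP1B/TCPTP, with per-enzyme conditions in a supplementary table; nonlinear regression for IC50; three independent experiments.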

Assay [3] deals with T2, Tyrosine-protein phosphatase non-receptor type 1 (Homo sapiens, UniProt P18031).
T2 sequence (P18031 whole entry): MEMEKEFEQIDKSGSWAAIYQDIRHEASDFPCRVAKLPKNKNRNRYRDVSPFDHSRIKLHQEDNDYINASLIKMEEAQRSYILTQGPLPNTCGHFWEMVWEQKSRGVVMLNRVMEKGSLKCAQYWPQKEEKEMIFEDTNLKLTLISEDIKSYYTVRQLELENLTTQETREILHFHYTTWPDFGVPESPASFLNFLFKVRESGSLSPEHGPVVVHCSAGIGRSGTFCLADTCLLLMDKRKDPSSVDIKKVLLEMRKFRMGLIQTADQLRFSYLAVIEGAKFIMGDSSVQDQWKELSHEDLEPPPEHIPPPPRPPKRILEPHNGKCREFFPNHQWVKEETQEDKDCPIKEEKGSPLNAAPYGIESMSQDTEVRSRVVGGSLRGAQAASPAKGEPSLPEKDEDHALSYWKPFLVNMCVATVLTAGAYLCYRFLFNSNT
Nature of the assay: Binding affinity to human N-terminal His6-tagged PTP1B catalytic domain (1 to 298 residues) expressed in Escherichia coli strain Rosetta2 (DE3) assessed as association rate constant […].

Assay [4] has as its system Mus musculus. Put plainly: Antiobesity activity in high fat diet-induced obese Ptpn1fl/fl/Ptpn2fl/fl null C57BL/6 mouse assessed as hypophagia at 100 ug/kg, ip for 10 consecutive days. In kind it is functional, organism-based.
The target in assay [5] is T3, Receptor-type tyrosine-protein phosphatase eta (Homo sapiens, UniProt Q12913).
T3 sequence (Q12913 whole entry): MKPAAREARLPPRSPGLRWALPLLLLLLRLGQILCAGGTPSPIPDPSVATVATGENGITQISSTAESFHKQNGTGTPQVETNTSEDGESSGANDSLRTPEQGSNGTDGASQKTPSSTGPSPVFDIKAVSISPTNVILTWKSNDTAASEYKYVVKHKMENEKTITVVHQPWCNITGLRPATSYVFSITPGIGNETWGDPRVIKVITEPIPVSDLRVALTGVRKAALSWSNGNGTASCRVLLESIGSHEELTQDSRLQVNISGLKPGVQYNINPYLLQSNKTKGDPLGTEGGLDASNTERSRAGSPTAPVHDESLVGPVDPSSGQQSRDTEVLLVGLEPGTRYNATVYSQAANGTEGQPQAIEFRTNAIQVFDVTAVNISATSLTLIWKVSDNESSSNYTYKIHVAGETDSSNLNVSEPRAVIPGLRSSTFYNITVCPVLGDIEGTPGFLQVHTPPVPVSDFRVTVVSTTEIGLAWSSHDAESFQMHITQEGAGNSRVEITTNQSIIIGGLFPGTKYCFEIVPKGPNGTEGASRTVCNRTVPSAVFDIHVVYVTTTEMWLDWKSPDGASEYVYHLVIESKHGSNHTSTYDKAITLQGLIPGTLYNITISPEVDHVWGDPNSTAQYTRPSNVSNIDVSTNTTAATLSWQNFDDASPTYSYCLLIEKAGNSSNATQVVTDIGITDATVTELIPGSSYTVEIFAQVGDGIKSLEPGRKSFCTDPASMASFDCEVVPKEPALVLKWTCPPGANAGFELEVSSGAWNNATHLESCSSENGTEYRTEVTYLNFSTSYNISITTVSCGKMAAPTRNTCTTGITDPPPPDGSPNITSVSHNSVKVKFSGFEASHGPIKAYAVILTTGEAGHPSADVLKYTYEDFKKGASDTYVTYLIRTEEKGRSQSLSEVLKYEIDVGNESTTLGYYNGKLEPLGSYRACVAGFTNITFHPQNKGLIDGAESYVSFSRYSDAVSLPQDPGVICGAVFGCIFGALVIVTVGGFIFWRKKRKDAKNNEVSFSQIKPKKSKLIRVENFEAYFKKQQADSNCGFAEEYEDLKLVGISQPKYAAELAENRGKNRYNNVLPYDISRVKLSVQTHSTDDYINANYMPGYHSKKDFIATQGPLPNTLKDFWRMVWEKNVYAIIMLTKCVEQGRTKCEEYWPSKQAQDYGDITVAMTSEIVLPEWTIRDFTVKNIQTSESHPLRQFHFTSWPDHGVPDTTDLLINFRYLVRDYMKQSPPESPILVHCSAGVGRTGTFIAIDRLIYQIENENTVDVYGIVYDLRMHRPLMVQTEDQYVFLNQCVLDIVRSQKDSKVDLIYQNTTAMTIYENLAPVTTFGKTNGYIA
Nature of the assay: Inhibition of human PTPRJ (1019 to 1311 residues) expressed in Escherichia coli strain BL21(DE3) using DiFMUP as substrate preincubated for 10 mins followed by substrate addition and measured after 10 mins by fluorescence assay. In outline:
as §1

Assay [6] deals with T4, Tyrosine-protein phosphatase non-receptor type 1 (Homo sapiens) (UniProt P18031).
T4 sequence (whole entry): T2 sequence (P18031 whole entry)
Put plainly: Non competitive inhibition of human N-terminal His6-tagged PTP1B catalytic domain (1 to 393 residues) expressed in Escherichia coli strain Rosetta2 (DE3) using DiFMUP as substrate preincubated for 10 mins followed by substrate addition and measured after 10 mins by Michaelis-Menten plot analysis.

pIC50: −log10 of the molar value. Active and inactive are the calls of the source. No cut-off for these calls is given here.

On to `CC1=C(O)C(=O)C=C2C1=CC=C1[C@@]2(C)CC[C@@]2(C)[C@@H]3C[C@](C)(C(=O)O)CC[C@]3(C)CC[C@]12C` [CELASTROL], for which the inhibition result in assay [1] and in assay [6] was “Active” in each case. The pIC50 (usually −log10 of the IC50, conventionally taken in molar units) in assay [2] was under 3.30; in assay [5] it was 3.95. The kon – broadly, a measure of how fast the partners come together – in assay [3] came out at 59.46 M⁻¹ s⁻¹. Also, the outcome in assay [4] was Active.

These data come from ChEMBL document CHEMBL4371044, “Celastrol Promotes Weight Loss in Diet-Induced Obesity by Inhibiting the Protein Tyrosine Phosphatases PTP1B and TCPTP in the Hypothalamus” (J Med Chem, 2018).
